Data from ChEMBL document CHEMBL1125376, “Class III antiarrhythmic activity of novel substituted 4-[(methylsulfonyl)amino]benzamides and sulfonamides” (J Med Chem, 1992).
Where “and” joins values, the source holds several entries; their conditions need not be identical. Equal values may be shown once. One block for each molecule: values may come before it.

Experiments:
Canis familiaris [1] = species on record: Canis familiaris; assay: Effect on the transmembrane potential of dog Purkinje fibers paced at a basic cycle length of stimulation of 1000 ms, repolarization time to -60 mV, at a concentration of 0.3 uM; assay type: functional; details: Canis lupus familiaris, Purkinje fiber
Outline: (§1)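 Purkinje fiber bundles were taken from pentobarbital-anesthetized mongrel dogs. They were superfused at 37.5-38.0 °C with Tyrode's (mM: NaCl 138, KCl 4, CaCl2 2, NaHCO3 24, MgCl2 0.5, Na2HPO4 1.8, dextrose 5) gassed with 95% O2-5% CO2, pH 7.3-7.4. Stimulation used 2.0 ms pulses at twice threshold. Fibers were equilibrated ≥1 h before drug. Action potentials were recorded at 4-6 sites and averaged per fiber.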

Canis familiaris [2] = species on record: Canis familiaris; assay: Effect on the transmembrane potential of dog Purkinje fibers paced at a basic cycle length of stimulation of 300 ms, repolarization time to -60 mV; assay type: functional; details: Canis lupus familiaris; Purkinje fiber; outline: as §1
Canis familiaris [3] = species on record: Canis familiaris; assay: Effect on the transmembrane potential of dog Purkinje fibers paced at a basic cycle length of stimulation of 300 ms, repolarization time to -60 mV, at a concentration of 0.3 uM; assay type: functional; details: Canis lupus familiaris, Purkinje fiber; outline: as §1
Canis familiaris [4] = species on record: Canis familiaris; assay: Effect on the transmembrane potential of dog Purkinje fibers paced at a basic cycle length of stimulation of 1000 ms, repolarization time to -60 mV; assay type: functional; details: Canis lupus familiaris; Purkinje fiber; outline: as §1
Canis familiaris [5] = assay: Effect on atrial effective refractory period, after intravenous administration in open-chest anesthetized dogs at dose of 0.1 mg/kg; assay type: functional, Canis lupus familiaris, Cardiac atrium
Canis familiaris [6] = assay: Effect on ventricular effective refractory period, after intravenous administration in open-chest anesthetized dogs at dose of 0.1 mg/kg; assay type: functional, Canis lupus familiaris, Cardiac ventricle
Canis familiaris [7] = assay: Effect on ventricular effective refractory period, after intravenous administration in open-chest anesthetized dogs at dose of 1.0 mg/kg; assay type: functional, Canis lupus familiaris, Cardiac ventricle
Outline: (§2)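 Mongrel dogs, pentobarbital-anesthetized (30 mg/kg iv plus 5 mg/kg per h), open chest. Compound given iv. Atrial and ventricular effective refractory periods and conduction times measured during pacing at 300 ms, along with heart rate and mean arterial pressure. Two doses per compound, chosen from dose-response runs. Values are % change from predrug, mean ± SE.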

Canis familiaris [8] = assay: Effect on atrial effective refractory period, after intravenous administration in open-chest anesthetized dogs at dose of 1.0 mg/kg; assay type: functional, Canis lupus familiaris, Cardiac atrium
Canis familiaris [9] = assay: Effect on heart rate, after intravenous administration in open-chest anesthetized dogs at dose of 0.1 mg/kg; assay type: functional, Canis lupus familiaris
Canis familiaris [10] = assay: Effect on heart rate, after intravenous administration in open-chest anesthetized dogs at dose of 1.0 mg/kg; assay type: functional, Canis lupus familiaris
Canis familiaris [11] = assay: Effect on mean arterial pressure, after intravenous administration in open-chest anesthetized dogs at dose of 0.1 mg/kg; assay type: functional, Canis lupus familiaris, Artery
Canis familiaris [12] = assay: Effect on mean arterial pressure, after intravenous administration in open-chest anesthetized dogs at dose of 1.0 mg/kg; assay type: functional, Canis lupus familiaris, Artery
Canis familiaris [13] = assay: Effect on ventricular conduction time, after intravenous administration in open-chest anesthetized dogs at dose of 0.1 mg/kg; assay type: functional, Canis lupus familiaris, Cardiac ventricle
Canis familiaris [14] = assay: Effect on ventricular conduction time, after intravenous administration in open-chest anesthetized dogs at dose of 1.0 mg/kg; assay type: functional, Canis lupus familiaris, Cardiac ventricle
Canis familiaris [15] = assay: Effect on atrial conduction time, after intravenous administration in open-chest anesthetized dogs at dose of 0.1 mg/kg; assay type: functional, Canis lupus familiaris, Cardiac atrium
Canis familiaris [16] = assay: Effect on atrial conduction time, after intravenous administration in open-chest anesthetized dogs at dose of 1.0 mg/kg; assay type: functional, Canis lupus familiaris, Cardiac atrium
[17] = (§3) Maximum rate of depolarization of the upstroke of the action potential at 3 uM
Outline: (§4)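 Purkinje fiber bundles from pentobarbital-anesthetized mongrel dogs, superfused at 37.5-38.0 °C with Tyrode's solution (95% O2-5% CO2, pH 7.3-7.4). Stimulation with 2.0 ms square pulses at 2× threshold. Fibers equilibrated at least 1 h before drug. Action potentials recorded at four to six sites, control vs drug, and averaged per fiber.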

[18] = as §3; outline: as §4; remark: listed apart in the source
Canis familiaris [19] = species on record: Canis familiaris; assay: Effect on the transmembrane potential of dog Purkinje fibers paced at a basic cycle length of stimulation of 300 ms, repolarization time to -60 mV at 0.3 uM concentration; assay type: functional; details: Canis lupus familiaris, Purkinje fiber; outline: as §1
Canis familiaris [20] = species on record: Canis familiaris; assay: Effect on the transmembrane potential of dog Purkinje fibers paced at a basic cycle length of stimulation of 1000 ms, repolarization time to -60 mV at 0.3 uM concentration; assay type: functional; details: Canis lupus familiaris, Purkinje fiber; outline: as §1
Canis familiaris [21] = species on record: Canis familiaris; assay: Effect on the transmembrane potential of dog Purkinje fibers paced at a basic cycle length of stimulation of 1000 ms, repolarization time to -60 mV at 3 uM; assay type: functional; details: Canis lupus familiaris, Purkinje fiber; outline: as §1
Canis familiaris [22] = species on record: Canis familiaris; assay: Effect on transmembrane potential of dog Purkinje fibers paced at a basic cycle length of stimulation of 300 ms, repolarization time to -60 mV at 3 uM; assay type: functional; details: Canis lupus familiaris, Purkinje fiber; outline: as §1
Canis familiaris [23] = assay: Prodrug ventricular fibrillation threshold(VFT) in open-chest anesthetized dogs(Control = 8+/-1) at a dose of 2.5 mg/kg iv; assay type: functional, Canis lupus familiaris, Cardiac ventricle
Canis familiaris [24] = assay: Atrial conduction time, after intravenous administration in open-chest anesthetized dogs at dose of 0.05 mg/kg; assay type: functional, Canis lupus familiaris, Cardiac atrium
Canis familiaris [25] = assay: Atrial effective refractory period, after intravenous administration in open-chest anesthetized dogs at dose of 0.05 mg/kg; assay type: functional, Canis lupus familiaris, Cardiac atrium
Canis familiaris [26] = assay: Effect on ventricular effective refractory period, after intravenous administration in open-chest anesthetized dogs at dose of 0.05 mg/kg; assay type: functional, Canis lupus familiaris, Cardiac ventricle
Canis familiaris [27] = assay: Effect on ventricular effective refractory period, after intravenous administration in open-chest anesthetized dogs at dose of 0.5 mg/kg; assay type: functional, Canis lupus familiaris, Cardiac ventricle
Canis familiaris [28] = assay: Effect on heart rate, after intravenous administration in open-chest anesthetized dogs at dose of 0.05 mg/kg; assay type: functional, Canis lupus familiaris
Canis familiaris [29] = assay: Effect on heart rate, after intravenous administration in open-chest anesthetized dogs at dose of 0.5 mg/kg; assay type: functional, Canis lupus familiaris
Canis familiaris [30] = assay: Effect on mean arterial pressure, after intravenous administration in open-chest anesthetized dogs at dose of 0.05 mg/kg; assay type: functional, Canis lupus familiaris, Artery
Canis familiaris [31] = assay: Effect on mean arterial pressure, after intravenous administration in open-chest anesthetized dogs at dose of 0.5 mg/kg; assay type: functional, Canis lupus familiaris, Artery
Canis familiaris [32] = assay: Effect on trial effective refractory period, after intravenous administration in open-chest anesthetized dogs at dose of 0.5 mg/kg; assay type: functional, Canis lupus familiaris
Canis familiaris [33] = assay: Effect on ventricular conduction time, after intravenous administration in open-chest anesthetized dogs at dose of 0.05 mg/kg; assay type: functional, Canis lupus familiaris, Cardiac ventricle
Canis familiaris [34] = assay: Effect on ventricular conduction time, after intravenous administration in open-chest anesthetized dogs at dose of 0.5 mg/kg; assay type: functional, Canis lupus familiaris, Cardiac ventricle
Canis familiaris [35] = assay: Effect on atrial conduction time, after intravenous administration in open-chest anesthetized dogs at dose of 0.5 mg/kg; assay type: functional, Canis lupus familiaris, Cardiac atrium
[36] = Maximum rate of depolarization of the upstroke of the action potential at 3 uM concentration; set-up: unit not given beside the values; outline: as §4
Canis familiaris [37] = species on record: Canis familiaris; assay: Effect on the transmembrane potential of dog Purkinje fibers paced at a basic cycle length of stimulation of 1000 ms, repolarization time to -60 mV, at a concentration of 3 uM; assay type: functional; details: Canis lupus familiaris, Purkinje fiber; outline: as §1
Canis familiaris [38] = species on record: Canis familiaris; assay: Effect on the transmembrane potential of dog Purkinje fibers paced at a basic cycle length of stimulation of 300 ms, repolarization time to -60 mV, at a concentration of 3 uM; assay type: functional; details: Canis lupus familiaris, Purkinje fiber; outline: as §1
Canis familiaris [39] = assay: Effect on atrial effective refractory period, after intravenous administration in open-chest anesthetized dogs at dose of 1.0 mg/kg
Canis familiaris [40] = species on record: Canis familiaris; assay: Effect on the transmembrane potential of dog Purkinje fibers paced at a basic cycle length of stimulation of 1000 ms, repolarization time to -60 mV at 3 uM concentration; assay type: functional; details: Canis lupus familiaris, Purkinje fiber; outline: as §1
Canis familiaris [41] = species on record: Canis familiaris; assay: Effect on the transmembrane potential of dog Purkinje fibers paced at a basic cycle length of stimulation of 300 ms, repolarization time to -60 mV at 3 uM concentration; assay type: functional; details: Canis lupus familiaris, Purkinje fiber; outline: as §1
Canis familiaris [42] = assay: Effect on atrial conduction time, after intravenous administration in open-chest anesthetized dogs at dose of 5.0 mg/kg; assay type: functional, Canis lupus familiaris, Cardiac atrium
Canis familiaris [43] = assay: Effect on ventricular conduction time, after intravenous administration in open-chest anesthetized dogs at dose of 5.0 mg/kg; assay type: functional, Canis lupus familiaris, Cardiac ventricle
Canis familiaris [44] = assay: Effect on ventricular effective refractory period, after intravenous administration in open-chest anesthetized dogs at dose of 5.0 mg/kg; assay type: functional, Canis lupus familiaris, Cardiac ventricle; outline: as §2
Canis familiaris [45] = assay: Effect on atrial effective refractory period, after intravenous administration in open-chest anesthetized dogs at dose of 5.0 mg/kg; assay type: functional, Canis lupus familiaris, Cardiac atrium
Canis familiaris [46] = assay: Effect on heart rate, after intravenous administration in open-chest anesthetized dogs at dose of 5.0 mg/kg; assay type: functional, Canis lupus familiaris
Canis familiaris [47] = assay: Effect on mean arterial pressure, after intravenous administration in open-chest anesthetized dogs at dose of 5.0 mg/kg; assay type: functional, Canis lupus familiaris, Artery

SMILES: Cc1cccc(CCN2CCC(C(=O)c3ccc(NS(C)(=O)=O)cc3)CC2)n1
- APD60 (Canis familiaris [1]): 74
- APD60 (Canis familiaris [2]): 21
- APD60 (Canis familiaris [3]): 27
- APD60 (Canis familiaris [4]): 53
- Change (Canis familiaris [5]): 34%
- Change (Canis familiaris [6]): 20%
- Change (Canis familiaris [7]): 26%
- Change (Canis familiaris [8]): 55%
- Change (Canis familiaris [9]): -18%
- Change (Canis familiaris [10]): -25%
- Change (Canis familiaris [11]): -6%
- Change (Canis familiaris [12]): -19%
- Change (Canis familiaris [13]): -3%
- Change (Canis familiaris [14]): -2%
- Change (Canis familiaris [15]): 1%
- Change (Canis familiaris [16]): 1%

- Vmax [17]: 11
- Vmax [18]: 13
SMILES: CN(CCN(C)S(=O)(=O)c1ccc(NS(C)(=O)=O)cc1)c1nc2ccccc2n1C.Cl
- APD60 (Canis familiaris [19]): 24
- APD60 (Canis familiaris [20]): 46
- APD60 (Canis familiaris [21]): 57
- APD60 (Canis familiaris [22]): 40
- VFT (Canis familiaris [23]): 8 and 24

SMILES: CN(CCN(C)S(=O)(=O)c1ccc(NS(C)(=O)=O)cc1)c1ccc2ccccc2n1
- APD60 (Canis familiaris [2]): 20
- APD60 (Canis familiaris [4]): 46

SMILES: CN(CCOc1ccc(NS(C)(=O)=O)cc1)CCc1ccc(NS(C)(=O)=O)cc1 [DOFETILIDE]
- APD60 (Canis familiaris [2]): 30
- APD60 (Canis familiaris [3]): 42
- APD60 (Canis familiaris [4]): 67
- Change (Canis familiaris [24]): -4%
- Change (Canis familiaris [25]): 46%
- Change (Canis familiaris [26]): 23%
- Change (Canis familiaris [27]): 27%
- Change (Canis familiaris [28]): -14%
- Change (Canis familiaris [29]): -24%
- Change (Canis familiaris [30]): 1%
- Change (Canis familiaris [31]): -2%
- Change (Canis familiaris [32]): 65%
- Change (Canis familiaris [33]): -4%
- Change (Canis familiaris [34]): -4%
- Change (Canis familiaris [35]): -9%

- Vmax [36]: -3
SMILES: Cl.Cn1c(N2CCN(C(=O)c3ccc(NS(C)(=O)=O)cc3)CC2)nc2ccccc21
- APD60 (Canis familiaris [37]): 75
- APD60 (Canis familiaris [19]): 6
- APD60 (Canis familiaris [20]): 17
- APD60 (Canis familiaris [38]): 33
- Change (Canis familiaris [39]): 33%

SMILES: CS(=O)(=O)Nc1ccc(S(=O)(=O)NCCNc2ncccn2)cc1
- APD60 (Canis familiaris [2]): -4
- APD60 (Canis familiaris [4]): 24

- Vmax [36]: -5 and -3
SMILES: CN(CCN(C)c1nc2ccccc2n1C)C(=O)c1ccc(NS(C)(=O)=O)cc1.Cl
- APD60 (Canis familiaris [40]): 65
- APD60 (Canis familiaris [41]): 17
- Change (Canis familiaris [42]): -3%
- Change (Canis familiaris [43]): -6%
- Change (Canis familiaris [7]): 10%
- Change (Canis familiaris [44]): 24%
- Change (Canis familiaris [8]): 18%
- Change (Canis familiaris [45]): 44%
- Change (Canis familiaris [10]): -6%
- Change (Canis familiaris [46]): -27%
- Change (Canis familiaris [12]): 5%
- Change (Canis familiaris [47]): -1%
- Change (Canis familiaris [14]): -1%
- Change (Canis familiaris [16]): -1%

SMILES: CN(CCNS(=O)(=O)c1ccc(NS(C)(=O)=O)cc1)c1nc2ccccc2n1C.Cl
- APD60 (Canis familiaris [40]): 50
- APD60 (Canis familiaris [41]): 16
